Compound activity as filed in PubChem.
Jurkat NFkB inh: inhibitors of the PMA/ionomycin-induced NF-kB reporter in Jurkat cells | PMA/ionomycin-induced NF-kB luciferase reporter, luminescence | inhibition, % at 4 µM | actives 0.53% (n = 330,000); in the data active = inhibition above about 50%
697 NFkB inh: lowers PMA/ionomycin-induced NF-kB signal in 697 B cells; actives 0.33% (n = 330,000); AID 435022; 697 B-cell NF-kB luciferase reporter, 16 h; inhibition, % at 4 µM; in the data active = inhibition above about 35%
UPR CHOP act: apoptotic UPR (CHOP) activation. CHO-CHOP luciferase reporter, luminescence; percent of tunicamycin response over DMSO baseline. actives 0.34% (n = 330,000). activation, % at 10 µM. AID 449763;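 active = at 10 µM dose, activation of 40% or more, normalized to positive control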;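 also: 100% = tunicamycin at 10 µg/mL and 0% = DMSO alone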
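assay system = CHO CHOP reporter cells | amount = 500 CHO-CHOP cells per well | buffer or medium = F12 with 10% FBS | incubation = 16-18 h cell attachment, then 6 h compound exposure, 37 °C | detection = luminescence read with Steady-Glo | read-out = percent activation relative to tunicamycin control | controls = tunicamycin high control, DMSO low control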
UPR XBP1 act: adaptive UPR (XBP1) activation. CHO-XBP1 luciferase reporter, IRE1-XBP1 UPR activation, luminescence; percent of tunicamycin response, DMSO as zero. activation, % at 20 µM. actives 0.33% (n = 330,000);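 active = versus positive control, 20 µM dose yields 30% or more activation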;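 also: 100% = tunicamycin at 10 µg/mL and 0% = DMSO only wells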
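Material – CHO cell line with stable XBP1 luciferase reporter · Buffer or medium – F12 plus 10% FBS · Compound – single point, 20 µM final compound, 1% DMSO · Schedule – 16-18 h cell attachment at 37 °C, then 6 h compound exposure · Signal – Steady-Glo luminescence read · Benchmarks – high control tunicamycin 10 µg/mL final, low control DMSO vehicle only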
CRFR2-BP antag: antagonists of CRF-binding protein/CRF-R2 receptor complex; AID 588475; actives 0.59% (n = 350,000); HEK293 CRF-R2/CRF-BP, CRF-induced calcium fluorescence; inhibition, % at 11.8 µM;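 active = inhibition of the ligand-induced calcium signal above about 50% at the single tested concentration, limit read from the data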
Jurkat NFkB conf: lowers PMA/ionomycin-induced NF-kB signal in Jurkat cells | shares compounds with Jurkat NFkB inh | Jurkat NF-kB luciferase, 16 h | inhibition, % at 4 µM | actives 27% (n = 2,700);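 active = inhibition reaching about 45% at 4 µM in either replicate, limit read from the data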;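 also: plate controls were PMA/ionomycin stimulated DMSO wells for no effect and unstimulated DMSO wells for full effect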
697 NFkB conf: inhibitors of the PMA/ionomycin-induced NF-kB reporter in 697 B cells, retest | shares compounds with 697 NFkB inh | 697 B-cell NF-kB luciferase, 16 h | inhibition, % at 4 µM | actives 35% (n = 2,000); in the data active = inhibition mostly above about 28%, no sharp cut-off; inactive = mostly below about 22%
* marks the source's active call; other numbers are inactive results; i = inactive; x = no result shown. Hits are enriched below; roughly 1.8% of the tested compounds scored in any of these assays.

SMILES	Jurkat NFkB inh	697 NFkB inh	UPR CHOP act	UPR XBP1 act	CRFR2-BP antag	Jurkat NFkB conf	697 NFkB conf
Cc1ccc(NC(=O)c2cc([N+](=O)[O-])ccc2N2CCOCC2)cc1S(=O)(=O)N1CCOCC1	4	-1	1	-6	11	x	x
COCCn1c(SC(C)C(=O)Nc2ncc(Cl)cc2Cl)nc2ccccc21 (centres undefined)	-15	-251	1	0	10	x	-206
Cc1cccn2cc(-c3ccc(F)cc3)nc12	-167	-198	-2	0	2	-93	x
COc1ccccc1N(CC(=O)NCCN1CCOCC1)S(=O)(=O)c1ccccc1	10	4	0	0	7	x	x
CCCCCNC(=O)c1ccc2c(=O)n(CC3CCCO3)c(=O)[nH]c2c1 (centres undefined)	99*	104*	0	0	-3	44	60*
CCc1ccc(-c2cc(C)no2)cc1S(=O)(=O)N1CCN(c2ccccc2)CC1	53*	-65	4	-7	-7	7	x
COc1ccc(C2=CC(=O)CC(C)(C)C2)cc1OC	-13	14	4	-1	0	x	x
CN(C)c1ccc(N=Nc2ccccc2Br)cc1	-132	-279	0	-11	4	x	-379
CC1CN(C(=O)COC(=O)Cc2c(Cl)cccc2Cl)CC(C)O1 (centres undefined)	7	6	0	-1	5	x	x
CC1(C)CCc2cc(-c3ccnc(=S)[nH]3)ccc2O1	-158	-266	2	-3	4	-16	-175
Cc1ccc(NC(=O)/C(Cl)=C\c2ccccc2)cc1	-223	-102	-2	-3	-4	-126	x
Nc1nc(-c2ccc3ccccc3c2)cs1	-159	-114	2	5	-10	-20	x
O=C(/C=C\Nc1ccccn1)c1ccc(Cl)cc1	-73	-284	-7	-8	-17	x	-238
O=C(Nc1ccc(-c2noc(CCc3ccccc3)n2)cc1)c1ccco1	-187	-296	4	-1	6	-84	-184
NC(=O)c1ccccc1OCC(=O)Nc1ccc(Cl)c(Cl)c1	-187	-372	1	0	0	-121	-389
Cc1cc(C(=O)NC2CCCc3c2cnn3-c2cccc(C)c2C)n(C)n1 (centres undefined)	72*	77*	6	-3	-12	78*	96*
Brc1ccc(-c2nnc(-c3ccccc3Br)o2)cc1	-194	-308	4	-1	-31	-95	-267
CC(C)(C)C(=O)CSc1ncnc2c1cnn2-c1ccccc1	-161	-258	9	1	7	-94	-194
COc1cc(N2Cc3ccccc3C2)ccc1C=O	-41	-250	2	-3	2	x	-209
Cc1ccnc(NC(=O)CCCOc2cc(=O)n(C)c3ccccc23)c1	66*	61*	-3	-1	3	58*	48*
CCOc1cccc(NC(=O)C2CCCN(S(=O)(=O)c3ccc(-n4cnnn4)cc3)C2)c1 (centres undefined)	-4	-7	-2	-3	26	x	x
O=C(Nc1ccc(N2CCOCC2)c(Cl)c1)c1cccc(F)c1	-152	-143	13	3	-2	-96	x
CCN(CC)c1ccc2cc(C(=O)Nc3ccccn3)c(=O)oc2c1	-156	-365	0	2	-206	-138	-284
COc1cccc(C2=NOC(C(=O)NCc3ccc(F)cc3)C2)c1 (centres undefined)	-4	-9	-1	-1	20	x	x
Cc1ccc(C)c(NC(=O)c2ccc3ccccc3n2)c1	-177	-283	5	-3	-2	-98	-189
SMILES	Jurkat NFkB inh	697 NFkB inh	UPR CHOP act	UPR XBP1 act	CRFR2-BP antag	Jurkat NFkB conf	697 NFkB conf
O=C(O)CC(c1ccccc1)N1C(=O)c2ccccc2C1=O (centres undefined)	-3	19	-1	-2	14	x	x
Nc1c(-c2ccccc2)cnc2c(-c3ccccc3)cnn12	-231	i	-2	-8	-4	-190	i
CC1=C(C(=O)c2ccccc2)C(c2cccc([N+](=O)[O-])c2)NC(=S)N1 (centres undefined)	2	3	1	0	4	x	x
O=C(Nc1nc2ccccc2s1)NC1CCCCC1	-179	-133	4	5	-25	-112	x
Cn1cccc1/C=C1\CCc2ccccc2C1=O	-162	-400	-2	-6	0	-2	-57
Cc1cc(Cl)c(S(=O)(=O)N2CCN(c3ccc(F)cc3)CC2)cc1OCC(=O)NC1CCCCC1	65*	98*	1	0	-9	75*	92*
COc1ccc(N=Cc2c(O)[nH]c3ccccc23)cc1	-186	-297	2	2	-59	-32	-109
COC(=O)/C(=C1/Oc2cc(C)oc(=O)c2S1)C(F)(F)F	69*	-324	5	-4	-2	11	-198
O=C(O)CSc1ncnc2sc(-c3ccccc3)cc12	5	-18	1	-3	4	x	x
COC(=O)c1cc2oc3ccccc3c2n1CC(=O)Nc1ccccc1OC	-10	18	-3	3	-2	x	x
Cc1ccc(C(=O)O/N=C(\N)Cc2cccs2)c(Cl)c1	-153	-253	3	-1	-1	-82	-282
Cc1nc(C)c(-c2csc(Nc3ccccn3)n2)s1	-131	-381	-1	-4	0	x	-359
Cc1ccc(-c2nc(-c3ccccc3)no2)cc1	-177	-295	-6	-17	-27	-123	-283
Cc1ccc(C(=O)Nc2cnc3ccccc3c2)cc1	59*	-304	-10	-6	-5	73*	-222
CC(=Nc1ccc(C)cc1)c1sc2ccccc2c1O	-152	-387	1	-3	-91	-77	-144
O=C(Nc1ccc2c(c1)Cc1ccccc1-2)c1ccccc1F	-161	-323	3	0	6	-139	-202
COc1ccc(-c2noc(-c3ccccc3F)n2)cc1	-207	-287	-2	-4	-2	-106	-234
COc1ccc(NC(=S)NC(=O)/C=C/c2ccco2)cc1	2	-44	6	2	-12	x	x
Cc1ccc(Nc2nc(=O)c3cccnc3s2)c(Br)c1	8	-283	4	-1	-6	x	-254
O=C(NCCNCCO)C1(C(F)(F)F)C/C(=C\CCO)CCCO1 (centres undefined)	54*	61*	0	-1	0	83*	58*
COc1cccc(C(=O)Nc2ccc3ccccc3c2)c1	-172	-408	5	-6	2	-109	-366
O=C(NC1=NCCS1)c1ccc(Cl)c(Cl)c1	-147	-255	3	-6	11	x	-186
Cc1ccc(Cn2ccsc2=NC(=O)CCl)cc1	78*	94*	10	4	-8	51*	98*
O=C1N(c2ccccc2)CCN1c1ccccc1	-185	-269	3	-4	6	-111	-180
